Assay: phase I dose-escalation: safety and tolerability
Format: in vivo, patients
Method in brief: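 Patients receiving ≥1 oral dose (25–300 mg/day) formed the safety set. Dosing was a single dose on day 1, then 21-day continuous daily dosing after 7 days. AEs graded by CTCAE v4.03. DLT window ran from day 1 of cycle 0 to day 21 of cycle 1 (28 days). ECGs were taken before and 1, 2, 4, 6, 10 and 24 h after the first dose.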

C=CC(=O)Nc1cc(Nc2ncc(Cl)c(Nc3ccccc3C(=O)C(=O)N(C)C)n2)c(OC)cc1N1CCN(C)CC1 [BPI-15086]
TRAE, Grade 3 and 4: Hyperglycemia (25 mg/day (n = 1)): 0 n (%) | TRAE, Grade 3 and 4: any (25 mg/day (n = 1)): 0 n (%) | TRAE, all grades: Anemia (25 mg/day (n = 1)): 0 n (%) | TRAE, all grades: Decreased appetite (25 mg/day (n = 1)): 1 (100.0) n (%) | TRAE, all grades: Decreased total protein (25 mg/day (n = 1)): 0 n (%) | TRAE, all grades: Diarrhea (25 mg/day (n = 1)): 0 n (%) | TRAE, all grades: Elevated ALT (25 mg/day (n = 1)): 0 n (%) | TRAE, all grades: Elevated blood glucose (25 mg/day (n = 1)): 0 n (%) | TRAE, all grades: Elevated blood triglycerides (25 mg/day (n = 1)): 0 n (%) | TRAE, all grades: Elevated blood uric acid (25 mg/day (n = 1)): 0 n (%) | TRAE, all grades: Elevated conjugated bilirubin (25 mg/day (n = 1)): 0 n (%) | TRAE, all grades: Elevated serum creatinine (25 mg/day (n = 1)): 0 n (%) | TRAE, all grades: Elevated γ-glutamyltransferase (25 mg/day (n = 1)): 0 n (%) | TRAE, all grades: Hyperglycemia (25 mg/day (n = 1)): 0 n (%) | TRAE, all grades: Hypoalbuminemia (25 mg/day (n = 1)): 0 n (%) | TRAE, all grades: Nausea (25 mg/day (n = 1)): 0 n (%) | TRAE, all grades: Proteinuria (25 mg/day (n = 1)): 0 n (%) | TRAE, all grades: Vomiting (25 mg/day (n = 1)): 0 n (%) | TRAE, all grades: any (25 mg/day (n = 1)): 1 (100.0) n (%) | TRAE, Grade 3 and 4: Hyperglycemia (50 mg/day (n = 3)): 0 n (%) | TRAE, Grade 3 and 4: any (50 mg/day (n = 3)): 0 n (%) | TRAE, all grades: Anemia (50 mg/day (n = 3)): 0 n (%) | TRAE, all grades: Decreased appetite (50 mg/day (n = 3)): 0 n (%) | TRAE, all grades: Decreased total protein (50 mg/day (n = 3)): 0 n (%) | TRAE, all grades: Diarrhea (50 mg/day (n = 3)): 0 n (%) | TRAE, all grades: Elevated ALT (50 mg/day (n = 3)): 0 n (%) | TRAE, all grades: Elevated blood glucose (50 mg/day (n = 3)): 1 (33.3) n (%) | TRAE, all grades: Elevated blood triglycerides (50 mg/day (n = 3)): 0 n (%) | TRAE, all grades: Elevated blood uric acid (50 mg/day (n = 3)): 0 n (%) | TRAE, all grades: Elevated conjugated bilirubin (50 mg/day (n = 3)): 0 n (%) | TRAE, all grades: Elevated serum creatinine (50 mg/day (n = 3)): 1 (33.3) n (%) | TRAE, all grades: Elevated γ-glutamyltransferase (50 mg/day (n = 3)): 0 n (%) | TRAE, all grades: Hyperglycemia (50 mg/day (n = 3)): 0 n (%) | TRAE, all grades: Hypoalbuminemia (50 mg/day (n = 3)): 0 n (%) | TRAE, all grades: Nausea (50 mg/day (n = 3)): 1 (33.3) n (%) | TRAE, all grades: Proteinuria (50 mg/day (n = 3)): 0 n (%) | TRAE, all grades: Vomiting (50 mg/day (n = 3)): 0 n (%) | TRAE, all grades: any (50 mg/day (n = 3)): 2 (66.7) n (%) | TRAE, Grade 3 and 4: Hyperglycemia (100 mg/day (n = 3)): 0 n (%) | TRAE, Grade 3 and 4: any (100 mg/day (n = 3)): 0 n (%) | TRAE, all grades: Anemia (100 mg/day (n = 3)): 0 n (%) | TRAE, all grades: Decreased appetite (100 mg/day (n = 3)): 0 n (%) | TRAE, all grades: Decreased total protein (100 mg/day (n = 3)): 1 (33.3) n (%) | TRAE, all grades: Diarrhea (100 mg/day (n = 3)): 0 n (%) | TRAE, all grades: Elevated ALT (100 mg/day (n = 3)): 0 n (%) | TRAE, all grades: Elevated blood glucose (100 mg/day (n = 3)): 0 n (%) | TRAE, all grades: Elevated blood triglycerides (100 mg/day (n = 3)): 0 n (%) | TRAE, all grades: Elevated blood uric acid (100 mg/day (n = 3)): 1 (33.3) n (%) | TRAE, all grades: Elevated conjugated bilirubin (100 mg/day (n = 3)): 0 n (%) | TRAE, all grades: Elevated serum creatinine (100 mg/day (n = 3)): 1 (33.3) n (%) | TRAE, all grades: Elevated γ-glutamyltransferase (100 mg/day (n = 3)): 0 n (%) | TRAE, all grades: Hyperglycemia (100 mg/day (n = 3)): 0 n (%) | TRAE, all grades: Hypoalbuminemia (100 mg/day (n = 3)): 0 n (%) | TRAE, all grades: Nausea (100 mg/day (n = 3)): 1 (33.3) n (%) | TRAE, all grades: Proteinuria (100 mg/day (n = 3)): 0 n (%) | TRAE, all grades: Vomiting (100 mg/day (n = 3)): 1 (33.3) n (%) | TRAE, all grades: any (100 mg/day (n = 3)): 3 (100.0) n (%) | TRAE, Grade 3 and 4: Hyperglycemia (200 mg/day (n = 7)): 0 n (%) | TRAE, Grade 3 and 4: any (200 mg/day (n = 7)): 0 n (%) | TRAE, all grades: Anemia (200 mg/day (n = 7)): 3 (42.9) n (%) | TRAE, all grades: Decreased appetite (200 mg/day (n = 7)): 1 (14.3) n (%) | TRAE, all grades: Decreased total protein (200 mg/day (n = 7)): 2 (28.6) n (%) | TRAE, all grades: Diarrhea (200 mg/day (n = 7)): 2 (28.6) n (%) | TRAE, all grades: Elevated ALT (200 mg/day (n = 7)): 1 (14.3) n (%) | TRAE, all grades: Elevated blood glucose (200 mg/day (n = 7)): 2 (28.6) n (%) | TRAE, all grades: Elevated blood triglycerides (200 mg/day (n = 7)): 2 (28.6) n (%) | TRAE, all grades: Elevated blood uric acid (200 mg/day (n = 7)): 3 (42.9) n (%) | TRAE, all grades: Elevated conjugated bilirubin (200 mg/day (n = 7)): 2 (28.6) n (%) | TRAE, all grades: Elevated serum creatinine (200 mg/day (n = 7)): 2 (28.6) n (%) | TRAE, all grades: Elevated γ-glutamyltransferase (200 mg/day (n = 7)): 2 (28.6) n (%) | TRAE, all grades: Hyperglycemia (200 mg/day (n = 7)): 0 n (%) | TRAE, all grades: Hypoalbuminemia (200 mg/day (n = 7)): 5 (71.4) n (%) | TRAE, all grades: Nausea (200 mg/day (n = 7)): 1 (14.3) n (%) | TRAE, all grades: Proteinuria (200 mg/day (n = 7)): 3 (42.9) n (%) | TRAE, all grades: Vomiting (200 mg/day (n = 7)): 1 (14.3) n (%) | TRAE, all grades: any (200 mg/day (n = 7)): 7 (100.0) n (%) | TRAE, Grade 3 and 4: Hyperglycemia (300 mg/day (n = 3)): 1 (33.3) n (%) | TRAE, Grade 3 and 4: any (300 mg/day (n = 3)): 1 (33.3) n (%) | TRAE, all grades: Anemia (300 mg/day (n = 3)): 0 n (%) | TRAE, all grades: Decreased appetite (300 mg/day (n = 3)): 3 (100.0) n (%) | TRAE, all grades: Decreased total protein (300 mg/day (n = 3)): 0 n (%) | TRAE, all grades: Diarrhea (300 mg/day (n = 3)): 1 (33.3) n (%) | TRAE, all grades: Elevated ALT (300 mg/day (n = 3)): 1 (33.3) n (%) | TRAE, all grades: Elevated blood glucose (300 mg/day (n = 3)): 0 n (%) | TRAE, all grades: Elevated blood triglycerides (300 mg/day (n = 3)): 0 n (%) | TRAE, all grades: Elevated blood uric acid (300 mg/day (n = 3)): 0 n (%) | TRAE, all grades: Elevated conjugated bilirubin (300 mg/day (n = 3)): 0 n (%) | TRAE, all grades: Elevated serum creatinine (300 mg/day (n = 3)): 0 n (%) | TRAE, all grades: Elevated γ-glutamyltransferase (300 mg/day (n = 3)): 0 n (%) | TRAE, all grades: Hyperglycemia (300 mg/day (n = 3)): 3 (100.0) n (%) | TRAE, all grades: Hypoalbuminemia (300 mg/day (n = 3)): 0 n (%) | TRAE, all grades: Nausea (300 mg/day (n = 3)): 3 (100.0) n (%) | TRAE, all grades: Proteinuria (300 mg/day (n = 3)): 0 n (%) | TRAE, all grades: Vomiting (300 mg/day (n = 3)): 2 (66.7) n (%) | TRAE, all grades: any (300 mg/day (n = 3)): 3 (100.0) n (%) | maximum tolerated dose (MTD) (25-300 mg/day): not reached | dose-limiting toxicities (DLTs) (28-day evaluation period, any dose level 25-300 mg/day): No DLTs were observed | treatment-related serious AE (hyperglycemia), patients (300-mg/day group): one | TRAE, Grade 3 and 4: Hyperglycemia (All (n = 17)): 1 (5.9) n (%) | TRAE, Grade 3 and 4: any (All (n = 17)): 1 (5.9) n (%) | TRAE, all grades: Anemia (All (n = 17)): 3 (17.6) n (%) | TRAE, all grades: Decreased appetite (All (n = 17)): 5 (29.4) n (%) | TRAE, all grades: Decreased total protein (All (n = 17)): 3 (17.6) n (%) | TRAE, all grades: Diarrhea (All (n = 17)): 3 (17.6) n (%) | TRAE, all grades: Elevated ALT (All (n = 17)): 2 (11.8) n (%) | TRAE, all grades: Elevated blood glucose (All (n = 17)): 3 (17.6) n (%) | TRAE, all grades: Elevated blood triglycerides (All (n = 17)): 2 (11.8) n (%) | TRAE, all grades: Elevated blood uric acid (All (n = 17)): 4 (23.5) n (%) | TRAE, all grades: Elevated conjugated bilirubin (All (n = 17)): 2 (11.8) n (%) | TRAE, all grades: Elevated serum creatinine (All (n = 17)): 4 (23.5) n (%) | TRAE, all grades: Elevated γ-glutamyltransferase (All (n = 17)): 2 (11.8) n (%) | TRAE, all grades: Hyperglycemia (All (n = 17)): 3 (17.6) n (%) | TRAE, all grades: Hypoalbuminemia (All (n = 17)): 5 (29.4) n (%) | TRAE, all grades: Nausea (All (n = 17)): 6 (35.3) n (%) | TRAE, all grades: Proteinuria (All (n = 17)): 3 (17.6) n (%) | TRAE, all grades: Vomiting (All (n = 17)): 4 (23.5) n (%) | TRAE, all grades: any (All (n = 17)): 16 (94.1) n (%) | AEs leading to drug discontinuation (all 17 patients): no adverse events (AEs) causing drug discontinuation were seen | TRAE: anemia, patients (all 17 patients): 17.6% | TRAE: decreased appetite, patients (all 17 patients): 29.4% | TRAE: decreased total protein, patients (all 17 patients): 17.6% | TRAE: diarrhea, patients (all 17 patients): 17.6% | TRAE: elevated alanine aminotransferase, patients (all 17 patients): 11.8% | TRAE: elevated blood glucose, patients (all 17 patients): 17.6% | TRAE: elevated blood triglycerides, patients (all 17 patients): 11.8% | TRAE: elevated blood uric acid, patients (all 17 patients): 23.5% | TRAE: elevated conjugated bilirubin, patients (all 17 patients): 11.8% | TRAE: elevated serum creatinine, patients (all 17 patients): 23.5% | TRAE: elevated γ-glutamyltransferase, patients (all 17 patients): 11.8% | TRAE: hyperglycemia, patients (all 17 patients): 17.6% | TRAE: hypoalbuminemia, patients (all 17 patients): 29.4% | TRAE: nausea, patients (all 17 patients): 35.3% | TRAE: proteinuria, patients (all 17 patients): 17.6% | TRAE: vomiting, patients (all 17 patients): 23.5% | patients with diarrhea (all 17 patients): 3/17 | patients with rash/pruritis (all 17 patients): no patient | Serious AEs, patients (all 17 patients (two patients)): 11.8%

— article PMC9271465 (ESMO Open, 2022)
